{"source": "ChEMBL document CHEMBL3421599", "about": "“Diterpene alkaloids with an aza-ent-kaurane skeleton from Isodon rubescens” (J Nat Prod, 2015)", "key": {"[1]": {"tested_on": "SMMC-7721", "experiment": "Cytotoxicity against human SMMC7721 cells after 48 hrs by MTT assay", "format": "functional, cell-based", "summary_of_the_method": "(§1)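 Cells seeded at 5000 to 10 000 per well, exposed to compounds at a range of concentrations for 48 h at 37 °C. MTT then added for 4 h at 37 °C under 5% CO2. Formazan dissolved in 10% SDS and absorbance read at 595 nm. Each concentration tested in triplicate. IC50 derived by the Reed and Muench method, with cisplatin as positive control.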"}, "[2]": {"tested_on": "A549", "experiment": "Cytotoxicity against human A549 cells after 48 hrs by MTT assay", "format": "functional, cell-based", "summary_of_the_method": "as §1"}, "[3]": {"tested_on": "SW480", "experiment": "Cytotoxicity against human SW480 cells after 48 hrs by MTT assay", "format": "functional, cell-based", "summary_of_the_method": "as §1"}, "[4]": {"tested_on": "MCF7", "experiment": "Cytotoxicity against human MCF7 cells after 48 hrs by MTT assay", "format": "functional, cell-based", "summary_of_the_method": "as §1"}, "[5]": {"experiment": "Cytotoxicity against human HL60 cells after 48 hrs by MTT assay", "format": "functional, cell-based, HL-60", "summary_of_the_method": "as §1"}, "[6]": {"conditions": "Homo sapiens, SMMC-7721, 48 h, read-out: IC50; call rule not given here"}, "[7]": {"conditions": "Homo sapiens, A549, 48 h, read-out: IC50"}, "[8]": {"conditions": "Homo sapiens, SW480, 48 h, read-out: IC50"}, "[9]": {"conditions": "Homo sapiens, MCF7, 48 h, read-out: IC50"}, "[10]": {"conditions": "Homo sapiens, HL-60, 48 h, read-out: IC50"}}, "data": [{"smiles": "C=C1C(=O)O[C@H]2C[C@@H]1C[C@H]1[C@@H]2[C@@]23C(OC)O[C@@]1(O)[C@@H](O)[C@@H]2C(C)(C)CC[C@@H]3O", "note": "(stereo not given in full)", "values": [{"measurement": "IC50", "setting": "[1]; smmc-7721", "result": "Active"}, {"measurement": "IC50", "setting": "[2]; a549", "result": "Active"}, {"measurement": "IC50", "setting": "[3]; sw480", "result": "Active"}, {"measurement": "IC50", "setting": "[4]; mcf7", "result": "Active"}, {"measurement": "IC50", "setting": "[5]; hl-60", "result": "Active"}]}, {"smiles": "C=C1C(=O)[C@]23[C@H](O)[C@H]1CC[C@H]2[C@@]12C=N[C@@]3(O)[C@@H](O)[C@@H]1C(C)(C)CC[C@@H]2O", "values": [{"measurement": "IC50", "setting": "[1]; [6]", "result": "> 40", "unit": "µM"}, {"measurement": "IC50", "setting": "[2]; [7]", "result": "> 40", "unit": "µM"}, {"measurement": "IC50", "setting": "[3]; [8]", "result": "> 40", "unit": "µM"}, {"measurement": "IC50", "setting": "[4]; [9]", "result": "> 40", "unit": "µM"}, {"measurement": "IC50", "setting": "[5]; [10]", "result": "> 40", "unit": "µM"}]}, {"smiles": "C=C1C(=O)OC2CC1C[C@H]1[C@@H]2[C@@]23C=NC1(O)[C@@H](O)[C@@H]2C(C)(C)CC[C@@H]3O", "values": [{"measurement": "IC50", "setting": "[1]; smmc-7721", "result": "Not Active"}, {"measurement": "IC50", "setting": "[2]; a549", "result": "Not Active"}, {"measurement": "IC50", "setting": "[3]; sw480", "result": "Not Active"}, {"measurement": "IC50", "setting": "[4]; mcf7", "result": "Not Active"}, {"measurement": "IC50", "setting": "[5]; hl-60", "result": "Not Active"}]}, {"smiles": "C=C1C(=O)[C@]23[C@H](O)[C@H]1CC[C@H]2[C@@]12CO[C@]3(O)[C@@H](O)[C@@H]1C(C)(C)CC[C@@H]2O", "note": "[ORIDONIN]", "values": [{"measurement": "IC50", "setting": "[1]; [6]", "result": 7.2, "unit": "µM"}, {"measurement": "IC50", "setting": "[2]; [7]", "result": 7.2, "unit": "µM"}, {"measurement": "IC50", "setting": "[3]; [8]", "result": 7.2, "unit": "µM"}, {"measurement": "IC50", "setting": "[4]; [9]", "result": 7.2, "unit": "µM"}, {"measurement": "IC50", "setting": "[5]; [10]", "result": 7.2, "unit": "µM"}]}]}
